This passage reports Activity, IC50 and inhibition results from ChEMBL document CHEMBL2321691 (J Med Chem, 2013).

The subject of assay [1] is HeLa. Nature of the assay: Induction of apoptosis in human HeLa cells assessed as processing of procaspase-3 into the p19/p17 active form at 50 nM by Western blotting analysis. Type of assay: functional, cell-based. The essentials:
(§1)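 HeLa cells given 50 nM compound for several times; untreated controls run in parallel. About 5 x 10^6 cells lysed and run on reducing SDS gels (12% for caspase-3, 8% for PARP), then blotted to nitrocellulose. Probed overnight with anti-active caspase-3 (p19/p17) or C2.10 anti-PARP (116 kDa and p85), each 1:1000. β-actin loading control; ECL detection. Three experiments.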
A general note: A western blot detects proteins with antibodies after separation by electrophoresis.

The test system of assay [2] is HeLa. Kind of assay: Induction of apoptosis in human HeLa cells assessed as accumulation at sub-G0/G1 phase at 50 nM after 72 hrs by […] analysis. Type of assay: functional, cell-based.
The next assay has as its system A549. Kind of assay: Cytotoxicity against human A549 cells assessed as growth inhibition after 72 hrs by XTT assay. Type of assay: functional, cell-based. The following applies: A549, 72 h. In short, it runs like this: (§2)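 Cells seeded at 1.5 x 10^3 per well (A549, HeLa, HT-29) or 3 x 10^3 (HL-60) in medium with 10% heat-inactivated FBS. Compound tested from 10-5 to 10-13 M for 72 h at 37 °C, then XTT readout. […] Triplicate wells, three experiments; mean ± S.D.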
A general note: Tetrazolium assays rely on reduction of a dye to a coloured formazan, in cell work by metabolically active cells.

Another assay deals with HT-29. Nature of the assay: Cytotoxicity against human HT-29 cells assessed as growth inhibition after 72 hrs by XTT assay. Type of assay: functional, cell-based. As to conditions: HT-29, 72 h. The essentials:
as §2

For assay [3], the system named is HeLa. Kind of assay: Inhibition of microtubule system in human HeLa cells at 10 nM after 18 hrs by confocal microscopic analysis. Type of assay: cell-based. In short, it runs like this: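 HeLa cells grown on poly-L-lysine coverslips and treated 18 h at 10^-8 M. Washed in HPEM (pH 6.6), fixed 15 min in 4% paraformaldehyde, permeabilized with 0.5% Triton X-100. Stained with anti-α-tubulin (1:150, 1 h), then CY3 anti-mouse IgG (1:100, 1 h, 4 °C). Imaged by confocal microscopy; representative of at least three experiments.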

Another assay has as its system HL-60. Nature of the assay: Cytotoxicity against human HL60 cells assessed as growth inhibition after 72 hrs by XTT assay. Type of assay: functional, cell-based. As to conditions: HL-60, 72 h. In short, it runs like this:
as §2

Assay [4] can be described thus: Inhibition of bovine brain tubulin polymerization after 30 mins by spectrophotometry. Also on record: species or system Bos taurus. The essentials: (§3)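 Bovine brain tubulin at 1.5 mg/mL, pH 6.7, in 0.1 M MES, 1 mM EGTA, 1 mM MgCl2, 1 mM β-ME, 1.5 mM GTP with ligand. Incubated 20 °C for 30 min, then on ice 10 min. Assembly read as the A450 rise on a shift from 4 to 38 °C; inhibition is plateau minus baseline against ligand-free control. IC50 from monoexponential fits.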

For another assay, the species on record is Bos taurus. Nature of the assay: Inhibition of bovine brain tubulin polymerization at 20 uM after 30 mins by spectrophotometry. The essentials:
as §3

Assay [5] deals with HeLa. Kind of assay: Induction of apoptosis in human HeLa cells assessed as PARP cleavage at 50 nM by Western blotting analysis. Type of assay: functional, cell-based. In short, it runs like this:
as §1

Assay [6] deals with HeLa. Nature of the assay: Cell cycle arrest in human HeLa cells assessed as accumulation at G2/M phase at 10^-8 M incubated for 18 hrs by propidium iodide staining-based FACS flow cytometric analysis relative to control. Type of assay: functional. The essentials: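 HeLa cells treated 18 h at 10^-8 M, with untreated controls run in parallel. 2-4 x 10^5 cells fixed overnight in 70% ethanol at 4 °C, washed in PBS, then incubated 1 h at room temperature with 1 mg/mL RNAse A and 20 µg/mL propidium iodide. DNA content read by FACSCalibur flow cytometry; percentage of cells in G2/M. Representative of three experiments.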
A general note: Flow cytometry measures light scatter and fluorescence of single cells or particles in a stream.

In assay [7] the test system is HeLa. Kind of assay: Cytotoxicity against human HeLa cells assessed as growth inhibition after 72 hrs by XTT assay.
The test system of assay [8] is HeLa. Nature of the assay: Induction of apoptosis in human HeLa cells at 50 nM after 72 hrs by […] analysis in presence of caspase inhibitor z-VAD-fmk relative to control. Type of assay: functional.
For assay [9], the system named is HeLa. Kind of assay: Induction of apoptosis in human HeLa cells assessed as accumulation of DNA at sub-G0/G1 phase incubated for 24 hrs by propidium iodide staining-based FACS flow cytometric analysis relative to control. The following applies: in the assay text read “72 hrs” for “24 hrs”. Type of assay: functional. The essentials: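 Apoptosis counted as percentage of HeLa cells in the sub-G0/G1 peak. Cells fixed in 70% ethanol, stained 1 h with RNAse A (1 mg/mL) and propidium iodide (20 µg/mL), then read by flow cytometry. Time-course used 5-100 nM for 18-72 h.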

The subject of assay [10] is HeLa. Nature of the assay: Induction of apoptosis in human HeLa cells at 50 nM after 72 hrs by […] analysis relative to control. Type of assay: functional.

Active and inactive are the calls of the source. The rule behind the calls is not given here.

A word on the IC50: it is the concentration that inhibits the measured activity by half. By inhibition is commonly meant the share of the control response that was lost under treatment. Regarding `COc1cc(C(=CC#N)c2ccc3c(c2)c(C#N)cn3C)cc(OC)c1OC`, the outcome in the assay with HeLa [1], in the assay on HeLa [2] and in the assay with HeLa [5] was Active. The IC50 amounted to 4.9 nM with A549; 2.1 nM in the assay on HT-29; 4.8 nM in the assay on HL-60; 4700 nM in assay [4]; 3.5 nM in the assay with HeLa [7]. Moreover, in the assay with HeLa [3], the inhibition result is “Active”. In addition, in the assay filed under Bos taurus, the inhibition is 90%. Besides, in the assay on HeLa [6], the Activity was over 85%.

On to `C=C(c1cc(OC)c(OC)c(OC)c1)c1ccc2c(c1)c(C(N)=O)cn2C`, for which the outcome in the assay on HeLa [1], in the assay with HeLa [2] and in the assay with HeLa [5] was Active. The IC50 worked out at 1.8 nM with A549; 0.51 nM in the assay on HT-29; 0.11 nM in the assay on HL-60; 900 nM in assay [4]; 0.25 nM in the assay with HeLa [7]. For the same molecule, the inhibition result with HeLa [3] is “Active”. Further, in the assay filed under Bos taurus, the inhibition is 93%. Also, in the assay with HeLa [6], the Activity was over 85%.

Take `C=C(c1cc(OC)c(OC)c(OC)c1)c1ccc2c(c1)c(C#N)cn2C`: the Activity with HeLa [8] is recorded as 5%; in the assay on HeLa [9] it was 20%; in the assay with HeLa [10] it was 19.5%; in the assay with HeLa [6], over 83%. The result in the assay on HeLa [1], in the assay on HeLa [2] and in the assay with HeLa [5] was Active. The IC50 in the assay with A549 stood at 8.4 nM; in the assay with HT-29, 3.9 nM; with HL-60, 1.3 nM; in [4] it was 1200 nM; in the assay on HeLa [7], 2.9 nM. Moreover, the inhibition entry in the assay with HeLa [3] is “Active”. Besides, in the assay listed under Bos taurus, the inhibition turned out to be 93%.

For `COc1cc(C(C)c2ccc3c(ccn3C)c2)cc(OC)c1OC` (configuration not stated), the outcome with HeLa [1], with HeLa [2] and with HeLa [5] was Active. The half-inhibitory concentration (IC50) in the assay on A549 is 6.8 nM; with HT-29, 3.8 nM; in the assay with HL-60, 0.33 nM; in assay [4], 1000 nM; in the assay with HeLa [7] it was 0.64 nM. In addition, the inhibition entry with HeLa [3] is “Active”. In addition, in the assay filed under Bos taurus, the inhibition is 100%. Besides, the Activity in the assay on HeLa [6] is listed as over 85%.
